Active and inactive are the calls of the source. The calls are words filed in the database; no cut-off is given here.
Legend:
Staphylococcus aureus [1] = test: Bactericidal activity against methicillin-resistant Staphylococcus aureus after 20 to 24 hrs by broth microdilution method; type: functional
Procedure, shortened: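 For MBC, 20 µL from wells of the broth microdilution MIC plate showing little or no turbidity was plated on agar and incubated 20-24 h at 37 °C. MBC was the lowest concentration giving no colonies.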

Enterobacteriaceae [2] = test: Antibacterial activity against NDM-1-producing Enterobacteriaceae isolate N7 after 16 to 20 hrs by broth microdilution method; type: functional
Procedure, shortened: (§1)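 Broth microdilution per CLSI in cation-adjusted Mueller-Hinton broth; 4-6 h cultures (~10⁸ CFU/mL) diluted to ~10⁶ CFU/mL and mixed 1:1 with twofold dilutions of water-dissolved compound (256 to 0.5 µg/mL). Incubated 16-20 h at 37 °C; MIC read visually. Each concentration run in duplicate, whole experiment repeated at least twice. MRSA, KPC and NDM-1 strains were clinical isolates.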

Staphylococcus aureus [3] = test: Antibacterial activity against methicillin-resistant Staphylococcus aureus isolate M8 after 16 to 20 hrs by broth microdilution method; type: functional
Procedure, shortened: (§2)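 CLSI broth microdilution in cation-adjusted Mueller-Hinton broth. A 4-6 h culture was diluted to about 10⁶ CFU/mL and mixed 1:1 with twofold compound dilutions (256–0.5 µg/mL before mixing) prepared from aqueous stocks. Plates were incubated at 37 °C for 16-20 h. Each concentration was tested in duplicate, and the experiment was repeated at least twice.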

Enterobacteriaceae [4] = test: Antibacterial activity against NDM-1-producing Enterobacteriaceae isolate N2 after 16 to 20 hrs by broth microdilution method; type: functional; procedure, shortened: as §1
Staphylococcus aureus [5] = test: Induction of inner membrane permeabilization in Staphylococcus aureus ATCC 29213 at 20 ug/ml measured every 2 mins for 12 mins by propidium iodide staining based fluorescence assay; type: functional, organism-based
Procedure, shortened: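 Mid-log cells (~10^8 CFU/mL) pre-incubated with propidium iodide (10 µM, 50 µL), 30 min for S. aureus and 40 min for E. coli. Fluorescence (ex 535/em 617 nm) read for 8 min, then compound added to 20 µg/mL final and monitored every 2 min for 12 min. Water-treated control.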

Klebsiella pneumoniae [6] = test: Antibacterial activity against carbapenemase-producing Klebsiella pneumoniae isolate K5 after 16 to 20 hrs by broth microdilution method; type: functional; procedure, shortened: as §1
Enterobacteriaceae [7] = test: Antibacterial activity against NDM-1-producing Enterobacteriaceae isolate N8 after 16 to 20 hrs by broth microdilution method; type: functional; procedure, shortened: as §1
Staphylococcus aureus [8] = test: Antibacterial activity against methicillin-resistant Staphylococcus aureus isolate M7 after 16 to 20 hrs by broth microdilution method; type: functional; procedure, shortened: as §2
Staphylococcus aureus [9] = test: Antibacterial activity against methicillin-resistant Staphylococcus aureus isolate M10 after 16 to 20 hrs by broth microdilution method; type: functional; procedure, shortened: as §2
Staphylococcus aureus [10] = test: Antibacterial activity against methicillin-resistant Staphylococcus aureus isolate M4 after 16 to 20 hrs by broth microdilution method; type: functional; procedure, shortened: as §2
Escherichia coli [11] = test: Induction of cytoplasmic membrane depolarization in Escherichia coli ATCC 25922 at 20 ug/ml measured every 2 mins for 12 mins by diSC35 staining based fluorescence assay; type: functional, organism-based
Procedure, shortened: (§3)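 Mid-log cells (4–6 h) pelleted, washed and resuspended (~10^8 CFU/mL) in PBS for S. aureus, or in 5 mM HEPES, 5 mM glucose and 100 mM KCl (1:1:1) for E. coli. Preloaded with diSC35 (10 µM, 50 µL), 30 min for S. aureus and 40 min plus EDTA (200 µM, 50 µL) for E. coli. Baseline read 8 min (ex 622/em 670 nm), then compound added to 20 µg/mL final and read every 2 min for 12 min. Water control.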

Enterobacteriaceae [12] = test: Antibacterial activity against NDM-1-producing Enterobacteriaceae isolate N10 after 16 to 20 hrs by broth microdilution method; type: functional; procedure, shortened: as §1
Staphylococcus aureus [13] = test: Bactericidal activity against methicillin-resistant Staphylococcus aureus after 20 to 24 hrs in presence of 50% serum by broth microdilution method; type: functional, organism-based
Procedure, shortened: (§4)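 MRSA at 10⁵ CFU/mL in 50% Mueller-Hinton broth plus 50% sheep serum, plasma or defibrinated whole blood. Serum and plasma were separated by centrifugation at 3,500 rpm for 10 min. Aqueous compound dilutions (512–4 µg/mL before mixing) were combined 1:3 with the suspension and incubated 20-24 h at 37 °C. Wells were plated on Mueller-Hinton agar for a further 20-24 h; MBC was taken as no colonies.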

Klebsiella pneumoniae [14] = test: Antibacterial activity against carbapenemase-producing Klebsiella pneumoniae isolate K4 after 16 to 20 hrs by broth microdilution method; type: functional; procedure, shortened: as §1
Enterobacteriaceae [15] = test: Antibacterial activity against NDM-1-producing Enterobacteriaceae isolate N5 after 16 to 20 hrs by broth microdilution method; type: functional; procedure, shortened: as §1
Staphylococcus aureus [16] = test: Bactericidal activity against methicillin-resistant Staphylococcus aureus after 20 to 24 hrs in presence of 50% plasma by broth microdilution method; type: functional, organism-based; procedure, shortened: as §4
Staphylococcus aureus [17] = test: Antibacterial activity against methicillin-resistant Staphylococcus aureus isolate M2 after 16 to 20 hrs by broth microdilution method; type: functional; procedure, shortened: as §2
Escherichia coli [18] = test: Antibacterial activity against Escherichia coli ATCC 25922 after 16 to 20 hrs by broth microdilution method; type: functional; procedure, shortened: as §1
Klebsiella pneumoniae [19] = test: Antibacterial activity against carbapenemase-producing Klebsiella pneumoniae isolate K6 after 16 to 20 hrs by broth microdilution method; type: functional; procedure, shortened: as §1
Klebsiella pneumoniae [20] = test: Antibacterial activity against carbapenemase-producing Klebsiella pneumoniae isolate K10 after 16 to 20 hrs by broth microdilution method; type: functional; procedure, shortened: as §1
Staphylococcus aureus [21] = test: Induction of cytoplasmic membrane depolarization in Staphylococcus aureus ATCC 29213 at 20 ug/ml measured every 2 mins for 12 mins by diSC35 staining based fluorescence assay; type: functional, organism-based; procedure, shortened: as §3
Klebsiella pneumoniae [22] = test: Antibacterial activity against carbapenemase-producing Klebsiella pneumoniae isolate K9 after 16 to 20 hrs by broth microdilution method; type: functional; procedure, shortened: as §1
Staphylococcus aureus [23] = test: Ratio of MBC for methicillin-resistant Staphylococcus aureus in presence of 50% serum to MBC for methicillin-resistant Staphylococcus aureus; type: functional; procedure, shortened: as §4
Klebsiella pneumoniae [24] = test: Antibacterial activity against carbapenemase-producing Klebsiella pneumoniae isolate K8 after 16 to 20 hrs by broth microdilution method; type: functional; procedure, shortened: as §1
Klebsiella pneumoniae [25] = test: Antibacterial activity against carbapenemase-producing Klebsiella pneumoniae isolate K1 after 16 to 20 hrs by broth microdilution method; type: functional; procedure, shortened: as §1
Klebsiella pneumoniae [26] = test: Antibacterial activity against carbapenemase-producing Klebsiella pneumoniae after 16 to 20 hrs by broth microdilution method; type: functional; procedure, shortened: as §1
Staphylococcus aureus [27] = test: Antibacterial activity against methicillin-resistant Staphylococcus aureus isolate M5 after 16 to 20 hrs by broth microdilution method; type: functional; procedure, shortened: as §2
Enterobacteriaceae [28] = test: Antibacterial activity against NDM-1-producing Enterobacteriaceae isolate N1 after 16 to 20 hrs by broth microdilution method; type: functional; procedure, shortened: as §1
Staphylococcus aureus [29] = test: Bactericidal activity against Staphylococcus aureus after 20 to 24 hrs using compounds preincubated with 50% plasma for 3 to 6 hrs by broth microdilution method
Klebsiella pneumoniae [30] = test: Antibacterial activity against carbapenemase-producing Klebsiella pneumoniae isolate K3 after 16 to 20 hrs by broth microdilution method; type: functional; procedure, shortened: as §1
Staphylococcus aureus [31] = test: Antibacterial activity against methicillin-resistant Staphylococcus aureus isolate M1 after 16 to 20 hrs by broth microdilution method; type: functional; procedure, shortened: as §2
Klebsiella pneumoniae [32] = test: Antibacterial activity against carbapenemase-producing Klebsiella pneumoniae isolate K2 after 16 to 20 hrs by broth microdilution method; type: functional; procedure, shortened: as §1

Structure (SMILES)	MBC (Staphylococcus aureus [1]) [µg/mL]	MIC (Enterobacteriaceae [2]) [µg/mL]	MIC (Staphylococcus aureus [3]) [µg/mL]	MIC (Enterobacteriaceae [4]) [µg/mL]	Activity (Staphylococcus aureus [5])	MIC (Klebsiella pneumoniae [6]) [µg/mL]	MIC (Enterobacteriaceae [7]) [µg/mL]	MIC (Staphylococcus aureus [8]) [µg/mL]	MIC (Staphylococcus aureus [9]) [µg/mL]	MIC (Staphylococcus aureus [10]) [µg/mL]	Activity (Escherichia coli [11])	MIC (Enterobacteriaceae [12]) [µg/mL]	Activity (Staphylococcus aureus [13])	MIC (Klebsiella pneumoniae [14]) [µg/mL]	MIC (Enterobacteriaceae [15]) [µg/mL]	Activity (Staphylococcus aureus [16])	MIC (Staphylococcus aureus [17]) [µg/mL]	MIC (Escherichia coli [18]) [µg/mL]	MIC (Klebsiella pneumoniae [19]) [µg/mL]	MIC (Klebsiella pneumoniae [20]) [µg/mL]	further results
CCCCCCCCCCN(CCCCCCCCCC)C(=O)[C@@H](N)CCCN=C(N)N.Cl.Cl.Cl	4 to 8	4	2	4	Active	4	4	2	2	2	Active	8	Active	4	4	Active	1	8	4	4	Activity (Staphylococcus aureus [21]): Active; MIC (Klebsiella pneumoniae [22]): 4 µg/mL; Ratio (Staphylococcus aureus [23]): 1 - 2; MIC (Klebsiella pneumoniae [24]): 4 µg/mL; MIC (Klebsiella pneumoniae [25]): 4 µg/mL; MIC (Klebsiella pneumoniae [26]): 4 µg/mL; MIC (Staphylococcus aureus [27]): 2 µg/mL; MIC (Enterobacteriaceae [28]): 4 µg/mL; MBC (Staphylococcus aureus [29]): 16 µg/mL; MIC (Klebsiella pneumoniae [30]): 4 µg/mL; MIC (Staphylococcus aureus [31]): 2 µg/mL; MIC (Klebsiella pneumoniae [32]): 4 µg/mL
CCCCCCCCCN(CCCCCCCCC)C(=O)[C@@H](N)CCCN=C(N)N.Cl.Cl.Cl	4 to 8	2	2	4	Active	4	2	2	2	1	Active	4	Active	2	4	Active	1	2	4	4	Activity (Staphylococcus aureus [21]): Active; MIC (Klebsiella pneumoniae [22]): 4 µg/mL; Ratio (Staphylococcus aureus [23]): 1 - 2; MIC (Klebsiella pneumoniae [24]): 4 µg/mL; MIC (Klebsiella pneumoniae [25]): 4 µg/mL; MIC (Klebsiella pneumoniae [26]): 4 µg/mL; MIC (Staphylococcus aureus [27]): 2 µg/mL; MIC (Enterobacteriaceae [28]): 4 µg/mL; MBC (Staphylococcus aureus [29]): 16 µg/mL; MIC (Klebsiella pneumoniae [30]): 4 µg/mL; MIC (Staphylococcus aureus [31]): 2 µg/mL; MIC (Klebsiella pneumoniae [32]): 4 µg/mL
CCCCCCCCN(CCCCCCCC)C(=O)[C@@H](N)CCCN=C(N)N.Cl.Cl.Cl	4 to 8	4	1	8	Active	8	4	0.5	0.5	1	Active	8	Active	4	4	Active	1	2	8	4	Activity (Staphylococcus aureus [21]): Active; MIC (Klebsiella pneumoniae [22]): 8 µg/mL; Ratio (Staphylococcus aureus [23]): 1 - 2; MIC (Klebsiella pneumoniae [24]): 4 µg/mL; MIC (Klebsiella pneumoniae [25]): 8 µg/mL; MIC (Klebsiella pneumoniae [26]): 4 µg/mL; MIC (Staphylococcus aureus [27]): 1 µg/mL; MIC (Enterobacteriaceae [28]): 8 µg/mL; MBC (Staphylococcus aureus [29]): 16 µg/mL; MIC (Klebsiella pneumoniae [30]): 4 µg/mL; MIC (Staphylococcus aureus [31]): 1 µg/mL; MIC (Klebsiella pneumoniae [32]): 4 µg/mL

— ChEMBL document CHEMBL4130549, “Synthesis and bioactivities study of new antibacterial peptide mimics: The dialkyl cationic amphiphiles” (Eur J Med Chem, 2018)
